Values after ≈ are worked out from the molar mass of the structure shown. Active and inactive are the calls of the source. The rule behind the calls is not given here.
How the values were obtained:
[1] = tested on: Pichia kudriavzevii; experiment: Antifungal activity against Candida krusei ATCC 6258 after 48 hrs by broth macrodilution method; type: functional; settings: ATCC 6258, 48 h
In short: (§1)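 Yeasts grown 1 day on SDA at 37 °C, subcultured, suspended in saline and diluted in MOPS-buffered RPMI 1640 (pH 7.0) to 1-2 × 10^3 CFU/mL. Broth macrodilution per CLSI M27-A2, twofold dilutions 200-0.8 µg/mL (DMSO ≤2% final), aerobic, 37 °C, 48 h. MIC = 80% turbidity reduction vs drug-free control; MFC from SDA subculture at 37 °C. Three independent experiments in duplicate.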

[2] = tested on: Candida tropicalis; experiment: Antifungal activity against Candida tropicalis ATCC 13803 after 48 hrs by broth macrodilution method; type: functional; settings: ATCC 13803, 48 h; in short: as §1
[3] = tested on: Candida albicans; experiment: Antifungal activity against Candida albicans D5 after 48 hrs by broth macrodilution method; type: functional; in short: as §1
[4] = tested on: Nakaseomyces glabratus; experiment: Antifungal activity against Candida glabrata D10R after 48 hrs by broth macrodilution method; type: functional
In short: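 Broth macrodilution per CLSI M27-A2 (minor modifications). Inoculum 1-2 × 10^3 CFU/mL in RPMI 1640 with L-glutamine, MOPS-buffered 0.165 M, pH 7.0. Twofold dilutions 200-0.8 µg/mL from DMSO stock (final DMSO ≤2%). Aerobic, 37 °C, 48 h. MIC = lowest concentration giving 80% turbidity reduction versus drug-free control. Three independent experiments in duplicate.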

[5] = tested on: Epidermophyton floccosum; experiment: Antifungal activity against Epidermophyton floccosum FF9 after 5 days by broth macrodilution method; type: functional; settings: 120 h
In short: (§2)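 Dermatophytes grown 5 days on SDA at 30 °C, subcultured. Conidial suspensions in saline were adjusted in MOPS-buffered RPMI 1640 (pH 7.0) to 1-2 × 10^4 CFU/mL. Macrodilution adapted from CLSI M38-A with 200-0.8 µg/mL twofold dilutions (DMSO ≤2%), incubated at 30 °C for 5 days. MIC at 80% turbidity reduction vs control; MFC by SDA subculture at 30 °C. Triplicate experiments in duplicate.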

[6] = tested on: Trichophyton rubrum; experiment: Antifungal activity against Trichophyton rubrum FF5 after 5 days by broth macrodilution method; type: functional; settings: 120 h; in short: as §2
[7] = tested on: Trichophyton mentagrophytes; experiment: Antifungal activity against Trichophyton mentagrophytes FF7 after 5 days by broth macrodilution method; type: functional; settings: 120 h; in short: as §2
[8] = tested on: Microsporum canis; experiment: Antifungal activity against Microsporum canis FF1 after 5 days by broth macrodilution method; type: functional; settings: 120 h; in short: as §2
[9] = tested on: Nannizzia gypsea; experiment: Antifungal activity against Microsporum gypseum FF3 after 5 days by broth macrodilution method; type: functional; settings: 120 h; in short: as §2
[10] = tested on: Candida albicans; experiment: Antifungal activity against Candida albicans ATCC 10231 after 48 hrs by broth macrodilution method; type: functional; settings: ATCC 10231, 48 h; in short: as §1
[11] = tested on: Aspergillus flavus; experiment: Antifungal activity against Aspergillus flavus F44 after 3 days by broth macrodilution method; type: functional; settings: 72 h
In short: (§3)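 Aspergillus inoculum from 3-day SDA subcultures at 30 °C; conidial suspension in 0.85% saline, diluted in RPMI 1640 (L-glutamine, no bicarbonate, 0.165 M MOPS, pH 7.0) to 1-2 × 10^4 CFU/mL. Twofold dilutions 200-0.8 µg/mL from DMSO stock (final DMSO ≤2%); macrodilution per CLSI M38-A, 30 °C, 3 days. MIC = lowest concentration giving 80% turbidity reduction vs drug-free control; MFC by subculture on SDA. Three independent experiments in duplicate.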

[12] = tested on: Aspergillus fumigatus; experiment: Antifungal activity against Aspergillus fumigatus ATCC 46645 after 3 days by broth macrodilution method; type: functional; settings: ATCC 46645, 72 h; in short: as §3
[13] = tested on: Aspergillus niger; experiment: Antifungal activity against Aspergillus niger ATCC 16404 after 3 days by broth macrodilution method; type: functional; settings: ATCC 16404, 72 h; in short: as §3
[14] = tested on: Candida albicans; experiment: Antifungal activity against Candida albicans ATCC 10231 assessed as red fluorescence stained with FUN1 by flow cytometry; type: functional
In short: (§4)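 Overnight SDA cells suspended in RPMI 1640 at (2.0 ± 0.2) × 10^6 CFU/mL. Twofold dilutions 256 to one µg/mL applied at 35 °C, humid, no agitation, 2, 4 and 24 h. Washed; FUN-1 0.5 µM in PBS/2% glucose (20 min, 35 °C, FL2) or PI 1 µg/mL with 0.125% deoxycholate (~10 min, room temperature, FL3). ≥7500 events; marker included ≤5% of drug-free control cells.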

[15] = tested on: Aspergillus fumigatus; experiment: Antifungal activity against Aspergillus fumigatus ATCC 46645 assessed as red fluorescence stained with FUN1 by flow cytometry; type: functional, organism-based
In short: (§5)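 Conidia from 4–7-day SDA cultures suspended in water with 0.01% Tween 80 at (2.0 ± 0.2) × 10^6 CFU/mL. Exposed to twofold dilutions 256 to one µg/mL at 35 °C, water bath with agitation, 3, 4 and 24 h. FUN-1 0.5 µM (20 min, 35 °C, FL2) or PI 1 µg/mL (1 h, 35 °C, FL3); ≥7500 events; positive-cell marker set at ≤5% of drug-free controls.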

[16] = tested on: Candida albicans; experiment: Antifungal activity against Candida albicans ATCC 10231 assessed as red fluorescence stained with PI by flow cytometry; type: functional; in short: as §4
[17] = tested on: Aspergillus fumigatus; experiment: Antifungal activity against Aspergillus fumigatus ATCC 46645 assessed as red fluorescence stained with PI by flow cytometry; type: functional; in short: as §5

Row | SMILES | MFC [1] [µg/mL] | MIC [1] [µg/mL] | MFC [2] [µg/mL] | MIC [2] [µg/mL] | MFC [3] [µg/mL] | MIC [3] [µg/mL] | MFC [4] [µg/mL] | MIC [4] [µg/mL] | MFC [5] [µg/mL] | MIC [5] [µg/mL] | MFC [6] [µg/mL] | MIC [6] [µg/mL] | MFC [7] [µg/mL] | MIC [7] [µg/mL] | MFC [8] [µg/mL] | MIC [8] [µg/mL] | MFC [9] [µg/mL] | MIC [9] [µg/mL] | MFC [10] [µg/mL] | MIC [10] [µg/mL] | further results
1 | OC(Cn1cncn1)(Cn1cncn1)c1ccc(F)cc1F [FLUCONAZOLE] | 64 (≈ 209 µM) | 64 (≈ 209 µM) | > 128 | 4 (≈ 13.1 µM) | > 128 | > 128 | 32 (≈ 104 µM) | 32 (≈ 104 µM) | 16 (≈ 52.2 µM) | 16 (≈ 52.2 µM) | 32 (≈ 104 µM) | 16 (≈ 52.2 µM) | 32 (≈ 104 µM) | 16 (≈ 52.2 µM) | 128 (≈ 418 µM) | 128 (≈ 418 µM) | > 128 | > 128 | > 128 | 1 (≈ 3.27 µM) | –
2 | CCOC(=O)c1sc2ccccc2c1Nc1ccc(OC)cc1 | > 200 | > 200 | > 200 | > 200 | > 200 | > 200 | > 200 | > 200 | > 200 | > 200 | > 200 | > 200 | > 200 | > 200 | > 200 | > 200 | > 200 | > 200 | > 200 | > 200 | MFC [11]: > 200 µg/mL; MIC [11]: > 200 µg/mL; MFC [12]: > 200 µg/mL; MIC [12]: > 200 µg/mL; MFC [13]: > 200 µg/mL; MIC [13]: > 200 µg/mL
3 | C[C@@H]1[C@H](O)[C@@H](C)/C=C/C=C/C=C/C=C/C=C/C=C/C=C/[C@H](O[C@@H]2O[C@H](C)[C@@H](O)[C@H](N)[C@@H]2O)C[C@@H]2O[C@](O)(C[C@@H](O)C[C@@H](O)[C@H](O)CC[C@@H](O)C[C@@H](O)CC(=O)O[C@H]1C)C[C@H](O)[C@H]2C(=O)O [AMPHOTERICIN B] | – | – | – | – | – | – | – | – | – | – | – | – | – | – | – | – | – | – | – | – | MFC [11]: 8 µg/mL (≈ 8.66 µM); MIC [11]: 2 µg/mL (≈ 2.16 µM); MFC [12]: 4 µg/mL (≈ 4.33 µM); MIC [12]: 2 µg/mL (≈ 2.16 µM); MFC [13]: 4 µg/mL (≈ 4.33 µM); MIC [13]: 1 µg/mL (≈ 1.08 µM); Activity [14]: 60%; Activity [15]: Active; Activity [16]: 40%; Activity [17]: 40%
4 | CCOC(=O)c1sc2ccccc2c1Nc1ccc(O)cc1 | > 200 | > 200 | > 200 | > 200 | > 200 | > 200 | > 200 | > 200 | 12.5 (≈ 39.9 µM) | 3.13 (≈ 9.99 µM) | 6.25 (≈ 19.9 µM) | 6.25 (≈ 19.9 µM) | 6.25 (≈ 19.9 µM) | 6.25 (≈ 19.9 µM) | 1.56 (≈ 4.98 µM) | 1.56 (≈ 4.98 µM) | 12.5 (≈ 39.9 µM) | 6.25 (≈ 19.9 µM) | > 200 | > 200 | MFC [11]: > 200 µg/mL; MIC [11]: > 200 µg/mL; MFC [12]: > 200 µg/mL; MIC [12]: > 200 µg/mL; MFC [13]: > 200 µg/mL; MIC [13]: > 200 µg/mL
